Assay results taken from ChEMBL document CHEMBL1147215, “Novel 2-aminobenzothiazoles as selective neuronal nitric oxide synthase inhibitors” (Bioorg Med Chem Lett, 2007).

How the values were obtained:
Nitric oxide synthase 1 [1] = biological target: Nitric oxide synthase 1 (Homo sapiens, UniProt P29475); assay: Inhibition of human neuronal NOS activity
Nitric oxide synthase 3 [2] = biological target: T1, Nitric oxide synthase 3 (Homo sapiens, UniProt P29474); assay: Inhibition of human endothelial NOS activity
T1 sequence (P29474 whole entry): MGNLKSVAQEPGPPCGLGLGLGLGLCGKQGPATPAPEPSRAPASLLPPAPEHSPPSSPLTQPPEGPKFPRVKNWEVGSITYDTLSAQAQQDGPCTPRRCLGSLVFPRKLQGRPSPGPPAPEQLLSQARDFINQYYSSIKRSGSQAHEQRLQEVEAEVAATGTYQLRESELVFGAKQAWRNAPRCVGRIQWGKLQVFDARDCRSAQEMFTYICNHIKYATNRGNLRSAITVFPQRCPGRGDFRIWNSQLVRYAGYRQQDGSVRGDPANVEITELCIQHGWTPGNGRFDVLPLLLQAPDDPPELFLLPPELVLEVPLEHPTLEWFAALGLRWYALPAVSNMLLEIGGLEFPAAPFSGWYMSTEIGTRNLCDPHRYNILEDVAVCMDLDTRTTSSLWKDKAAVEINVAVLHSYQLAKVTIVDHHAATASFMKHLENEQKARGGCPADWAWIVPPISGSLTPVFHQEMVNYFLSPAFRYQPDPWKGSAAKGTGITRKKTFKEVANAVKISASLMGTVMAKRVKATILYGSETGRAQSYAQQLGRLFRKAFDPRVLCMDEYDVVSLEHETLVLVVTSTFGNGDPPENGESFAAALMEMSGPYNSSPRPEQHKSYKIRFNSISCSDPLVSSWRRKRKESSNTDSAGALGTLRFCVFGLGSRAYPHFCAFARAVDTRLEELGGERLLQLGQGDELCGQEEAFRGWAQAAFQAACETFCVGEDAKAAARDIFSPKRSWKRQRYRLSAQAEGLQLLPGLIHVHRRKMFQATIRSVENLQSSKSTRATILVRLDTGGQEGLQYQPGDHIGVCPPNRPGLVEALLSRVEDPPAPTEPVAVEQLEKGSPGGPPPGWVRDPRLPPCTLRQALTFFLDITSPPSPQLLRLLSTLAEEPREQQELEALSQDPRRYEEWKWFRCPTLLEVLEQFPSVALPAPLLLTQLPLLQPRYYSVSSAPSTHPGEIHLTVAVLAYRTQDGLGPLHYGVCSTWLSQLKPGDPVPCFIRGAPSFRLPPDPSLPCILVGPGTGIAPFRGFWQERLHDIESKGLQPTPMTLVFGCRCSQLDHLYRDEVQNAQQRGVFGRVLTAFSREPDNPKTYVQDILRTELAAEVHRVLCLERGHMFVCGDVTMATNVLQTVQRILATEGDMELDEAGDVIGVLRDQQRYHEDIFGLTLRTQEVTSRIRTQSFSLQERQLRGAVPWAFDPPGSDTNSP
Summary of the method: (§1)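 Human NOS isoform activity read out as conversion of [³H]L-arginine to [³H]L-citrulline. Percent inhibition was measured at 8–12 inhibitor concentrations to derive IC₅₀.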

[3] = biological target: Nitric oxide synthase, inducible (Homo sapiens, UniProt P35228); assay: Inhibition of human inducible NOS activity; summary of the method: as §1
Chain of Nitric oxide synthase, inducible (Homo sapiens, UniProt P35228) (P35228 whole entry): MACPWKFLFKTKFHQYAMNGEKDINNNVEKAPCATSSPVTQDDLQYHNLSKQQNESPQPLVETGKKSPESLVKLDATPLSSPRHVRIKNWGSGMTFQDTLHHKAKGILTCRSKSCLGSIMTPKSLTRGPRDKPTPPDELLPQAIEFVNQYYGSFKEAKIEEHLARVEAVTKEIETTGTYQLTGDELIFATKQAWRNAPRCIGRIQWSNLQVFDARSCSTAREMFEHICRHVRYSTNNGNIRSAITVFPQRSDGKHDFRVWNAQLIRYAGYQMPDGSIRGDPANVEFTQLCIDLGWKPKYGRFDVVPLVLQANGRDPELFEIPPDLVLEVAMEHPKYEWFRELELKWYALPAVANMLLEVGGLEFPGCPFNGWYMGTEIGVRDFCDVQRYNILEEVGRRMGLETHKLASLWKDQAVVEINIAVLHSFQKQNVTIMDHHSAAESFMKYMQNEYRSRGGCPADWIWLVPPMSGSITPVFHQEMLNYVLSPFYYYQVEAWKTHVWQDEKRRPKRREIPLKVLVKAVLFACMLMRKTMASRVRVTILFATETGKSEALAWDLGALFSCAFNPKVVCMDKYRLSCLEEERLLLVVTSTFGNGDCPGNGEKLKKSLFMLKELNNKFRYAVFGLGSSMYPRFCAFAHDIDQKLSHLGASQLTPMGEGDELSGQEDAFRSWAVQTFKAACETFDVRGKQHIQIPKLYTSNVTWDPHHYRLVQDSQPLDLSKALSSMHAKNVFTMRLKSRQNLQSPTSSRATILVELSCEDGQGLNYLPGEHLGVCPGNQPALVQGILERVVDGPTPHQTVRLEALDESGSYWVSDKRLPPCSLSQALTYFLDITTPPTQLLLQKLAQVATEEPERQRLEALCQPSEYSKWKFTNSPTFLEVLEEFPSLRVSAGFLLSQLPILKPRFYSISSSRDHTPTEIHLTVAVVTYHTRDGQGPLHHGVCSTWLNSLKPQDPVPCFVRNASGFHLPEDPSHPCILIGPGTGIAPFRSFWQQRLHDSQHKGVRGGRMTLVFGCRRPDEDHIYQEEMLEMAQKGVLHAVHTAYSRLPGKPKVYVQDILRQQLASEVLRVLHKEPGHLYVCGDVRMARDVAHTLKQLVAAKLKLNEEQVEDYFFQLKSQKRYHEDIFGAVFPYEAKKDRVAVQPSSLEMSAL

Nitric oxide synthase 1 [4] = biological target: Nitric oxide synthase 1 (Rattus norvegicus, UniProt P29476); assay: Inhibition of rat neuronal NOS activity
Nitric oxide synthase 3 [5] = biological target: T2, Nitric oxide synthase 3 (Rattus norvegicus, UniProt Q62600); assay: Inhibition of rat endothelial NOS activity
T2 sequence (Q62600 whole entry): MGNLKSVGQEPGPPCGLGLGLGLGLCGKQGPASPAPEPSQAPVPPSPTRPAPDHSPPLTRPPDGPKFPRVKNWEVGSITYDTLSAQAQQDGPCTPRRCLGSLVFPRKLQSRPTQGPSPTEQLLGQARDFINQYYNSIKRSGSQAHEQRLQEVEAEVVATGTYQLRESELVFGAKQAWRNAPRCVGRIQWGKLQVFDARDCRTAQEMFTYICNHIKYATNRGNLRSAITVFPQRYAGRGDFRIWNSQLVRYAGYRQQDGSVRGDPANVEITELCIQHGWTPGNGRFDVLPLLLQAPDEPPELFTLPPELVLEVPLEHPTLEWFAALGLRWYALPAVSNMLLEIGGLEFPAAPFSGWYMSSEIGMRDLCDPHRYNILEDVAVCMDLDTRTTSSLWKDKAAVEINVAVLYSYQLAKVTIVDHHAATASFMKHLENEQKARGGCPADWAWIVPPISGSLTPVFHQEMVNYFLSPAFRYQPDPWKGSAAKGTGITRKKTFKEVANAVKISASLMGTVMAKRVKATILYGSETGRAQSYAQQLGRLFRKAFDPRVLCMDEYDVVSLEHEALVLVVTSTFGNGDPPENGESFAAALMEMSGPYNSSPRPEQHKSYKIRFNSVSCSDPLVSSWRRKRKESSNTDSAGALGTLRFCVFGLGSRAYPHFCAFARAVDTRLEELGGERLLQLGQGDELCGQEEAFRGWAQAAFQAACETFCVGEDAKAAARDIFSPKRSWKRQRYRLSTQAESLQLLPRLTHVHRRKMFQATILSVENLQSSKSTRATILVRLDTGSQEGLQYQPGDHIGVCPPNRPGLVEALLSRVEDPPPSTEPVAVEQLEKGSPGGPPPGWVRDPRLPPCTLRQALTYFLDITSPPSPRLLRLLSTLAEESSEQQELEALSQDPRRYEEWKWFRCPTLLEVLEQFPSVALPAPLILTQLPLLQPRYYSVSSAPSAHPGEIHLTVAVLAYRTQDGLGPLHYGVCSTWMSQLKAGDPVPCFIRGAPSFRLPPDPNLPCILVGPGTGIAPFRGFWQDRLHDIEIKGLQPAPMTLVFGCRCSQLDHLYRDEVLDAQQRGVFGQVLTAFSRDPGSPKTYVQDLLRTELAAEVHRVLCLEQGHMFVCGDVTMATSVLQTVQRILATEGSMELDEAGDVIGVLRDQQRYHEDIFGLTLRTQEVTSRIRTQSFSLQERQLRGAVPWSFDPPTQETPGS
Summary of the method: (§2)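 Rat NOS isoform activity read out as conversion of radiolabelled L-arginine to L-citrulline. Percent inhibition was measured in duplicate at 8–12 concentrations to give IC₅₀.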

[6] = biological target: Nitric oxide synthase, inducible (Rattus norvegicus, UniProt Q06518); assay: Inhibition of rat inducible NOS activity; summary of the method: as §2
Chain of Nitric oxide synthase, inducible (Rattus norvegicus, UniProt Q06518) (Q06518 whole entry): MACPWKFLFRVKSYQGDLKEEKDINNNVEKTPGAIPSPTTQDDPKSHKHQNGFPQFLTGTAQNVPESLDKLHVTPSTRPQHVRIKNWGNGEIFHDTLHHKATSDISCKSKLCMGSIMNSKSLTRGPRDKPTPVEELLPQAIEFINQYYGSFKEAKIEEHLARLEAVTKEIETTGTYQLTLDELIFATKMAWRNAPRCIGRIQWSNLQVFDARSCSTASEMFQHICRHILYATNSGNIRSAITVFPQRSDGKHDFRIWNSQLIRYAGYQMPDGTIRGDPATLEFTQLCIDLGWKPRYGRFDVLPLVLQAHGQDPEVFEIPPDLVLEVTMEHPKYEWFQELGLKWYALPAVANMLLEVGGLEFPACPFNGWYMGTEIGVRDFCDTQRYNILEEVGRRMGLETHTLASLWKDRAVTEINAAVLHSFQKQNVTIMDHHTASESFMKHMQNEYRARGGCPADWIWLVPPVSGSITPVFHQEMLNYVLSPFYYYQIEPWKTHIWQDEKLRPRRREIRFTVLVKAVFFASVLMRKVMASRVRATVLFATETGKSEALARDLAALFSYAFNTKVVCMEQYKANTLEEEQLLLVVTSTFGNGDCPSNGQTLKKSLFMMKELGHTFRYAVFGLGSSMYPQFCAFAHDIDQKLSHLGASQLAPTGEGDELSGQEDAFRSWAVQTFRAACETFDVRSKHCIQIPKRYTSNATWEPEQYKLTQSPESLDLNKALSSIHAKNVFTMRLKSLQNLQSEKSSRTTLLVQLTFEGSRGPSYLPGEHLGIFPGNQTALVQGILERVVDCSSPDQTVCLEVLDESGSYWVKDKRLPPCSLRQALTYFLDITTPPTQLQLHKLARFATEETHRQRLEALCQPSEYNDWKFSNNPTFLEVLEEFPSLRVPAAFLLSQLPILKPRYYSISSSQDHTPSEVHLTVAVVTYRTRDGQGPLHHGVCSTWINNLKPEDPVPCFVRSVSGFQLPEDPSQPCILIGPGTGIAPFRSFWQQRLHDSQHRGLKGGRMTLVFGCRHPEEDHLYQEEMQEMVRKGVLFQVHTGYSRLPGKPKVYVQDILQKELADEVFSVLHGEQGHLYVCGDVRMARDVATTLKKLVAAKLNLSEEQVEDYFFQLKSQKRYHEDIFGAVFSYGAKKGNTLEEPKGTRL

Homo sapiens = species on record: Homo sapiens; assay: Selectivity for human nNOS over human eNOS
Summary of the method: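 Ratio of human eNOS IC₅₀ to human nNOS IC₅₀. Each IC₅₀ comes from radiolabelled arginine-to-citrulline conversion, with percent inhibition at 8–12 concentrations.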

Chain of Nitric oxide synthase 1 (Homo sapiens, UniProt P29475) (P29475 whole entry): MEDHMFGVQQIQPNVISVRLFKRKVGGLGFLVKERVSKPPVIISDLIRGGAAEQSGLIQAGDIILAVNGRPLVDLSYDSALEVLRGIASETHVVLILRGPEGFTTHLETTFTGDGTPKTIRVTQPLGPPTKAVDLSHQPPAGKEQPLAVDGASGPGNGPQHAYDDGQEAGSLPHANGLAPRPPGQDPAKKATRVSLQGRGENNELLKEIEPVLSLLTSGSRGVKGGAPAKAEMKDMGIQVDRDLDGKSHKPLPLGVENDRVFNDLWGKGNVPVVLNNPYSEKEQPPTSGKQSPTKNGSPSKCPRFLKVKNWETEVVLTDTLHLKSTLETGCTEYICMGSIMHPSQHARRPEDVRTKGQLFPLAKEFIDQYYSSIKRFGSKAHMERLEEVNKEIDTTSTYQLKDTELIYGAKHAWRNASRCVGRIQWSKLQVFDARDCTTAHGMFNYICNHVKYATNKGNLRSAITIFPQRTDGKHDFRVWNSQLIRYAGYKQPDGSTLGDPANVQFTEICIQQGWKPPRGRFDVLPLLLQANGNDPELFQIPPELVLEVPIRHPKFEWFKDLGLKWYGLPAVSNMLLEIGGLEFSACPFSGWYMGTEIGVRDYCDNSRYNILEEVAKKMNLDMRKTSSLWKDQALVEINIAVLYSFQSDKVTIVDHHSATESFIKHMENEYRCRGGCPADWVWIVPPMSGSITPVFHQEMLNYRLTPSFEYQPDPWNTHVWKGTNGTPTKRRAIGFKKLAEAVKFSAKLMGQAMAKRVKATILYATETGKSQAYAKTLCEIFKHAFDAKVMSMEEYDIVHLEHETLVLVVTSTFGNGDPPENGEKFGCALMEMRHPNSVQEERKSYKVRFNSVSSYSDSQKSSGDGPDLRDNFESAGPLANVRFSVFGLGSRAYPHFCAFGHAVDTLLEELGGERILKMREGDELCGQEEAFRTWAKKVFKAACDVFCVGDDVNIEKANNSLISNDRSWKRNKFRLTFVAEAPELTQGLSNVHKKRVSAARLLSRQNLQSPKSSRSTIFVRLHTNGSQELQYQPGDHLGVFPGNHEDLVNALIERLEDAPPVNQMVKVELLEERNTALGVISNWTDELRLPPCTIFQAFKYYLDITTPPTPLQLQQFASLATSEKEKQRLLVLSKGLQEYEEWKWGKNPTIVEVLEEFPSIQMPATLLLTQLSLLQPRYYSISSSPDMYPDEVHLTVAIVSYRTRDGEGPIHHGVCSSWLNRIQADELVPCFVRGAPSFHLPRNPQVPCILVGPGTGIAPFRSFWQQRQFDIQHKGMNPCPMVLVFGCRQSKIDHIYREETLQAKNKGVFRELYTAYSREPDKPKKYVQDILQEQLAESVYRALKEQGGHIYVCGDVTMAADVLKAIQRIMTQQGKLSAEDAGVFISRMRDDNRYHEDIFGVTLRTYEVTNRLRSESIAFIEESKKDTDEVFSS

| Compound | IC50 (Nitric oxide synthase 1 [1]) | IC50 (Nitric oxide synthase 3 [2]) | IC50 [3] | IC50 (Nitric oxide synthase 1 [4]) | IC50 (Nitric oxide synthase 3 [5]) | IC50 [6] | Ratio IC50 (Homo sapiens) |
| --- | --- | --- | --- | --- | --- | --- | --- |
| NC(=Nc1ccc2nc(NC3CCN(CCc4cnc[nH]4)CC3)sc2c1)c1cccs1 | 0.3 µM | 0.7 µM | 6 µM | 4.8 µM | 4.6 µM | 26 µM | – |
| N=C(Nc1ccc2sc(NCCc3ccccn3)nc2c1)c1cccs1 | 1.1 µM | 6 µM | 139 µM | – | – | – | 5 |
| N=C(Nc1ccc2nc(NC3CCOCC3)sc2c1)c1cccs1 | 2 µM | 16 µM | 64 µM | – | – | – | 8 |
| CN1CCCC1CCNc1nc2cc(NC(=N)c3cccs3)ccc2s1 (racemic) | 0.03 µM | 1.6 µM | 15 µM | – | – | – | 53 |
| N=C(Nc1ccc2sc(NCCN3CCOCC3)nc2c1)c1cccs1 | 1.3 µM | 12 µM | 141 µM | – | – | – | 9 |
| CCSC(=N)Nc1ccc2nc(N)sc2c1 | 1.4 µM | 9.2 µM | 46 µM | – | – | – | 7 |
| COc1cccc(CN2CCC(Nc3nc4ccc(NC(=N)c5cccs5)cc4s3)CC2)c1 | – | – | – | – | – | – | 27 |
| N=C(Nc1ccc2sc(N)nc2c1)c1cccs1 | 0.2 µM | 2.3 µM | 79 µM | – | – | – | 13 |
| CCSC(=N)Nc1ccc2sc(N)nc2c1 | – | – | – | – | – | – | 3 |
| N=C(Nc1ccc2nc(NCCc3ccc(Br)cc3)sc2c1)c1cccs1 | 4.4 µM | 2.1 µM | 75 µM | 4.7 µM | 5.2 µM | – | 0.5 |
| COC(=O)c1ccc(CN2CCC(Nc3nc4ccc(N=C(N)c5cccs5)cc4s3)CC2)cc1 | 0.3 µM | 5.2 µM | > 100 µM | – | – | – | – |
| CCSC(N)=Nc1ccc2sc(N)nc2c1 | 4.6 µM | 12 µM | 97 µM | – | – | – | – |
| NC(=Nc1ccc2sc(NC3CCN(Cc4ccccc4)CC3)nc2c1)c1cccs1 | 0.4 µM | 16 µM | 48 µM | – | – | – | – |
| N=C(Nc1ccc2nc(NC3CCN(Cc4ccccc4)CC3)sc2c1)c1cccs1 | 0.5 µM | 6 µM | 14 µM | 0.09 µM | 12.5 µM | 36 µM | 12 |
| N=C(Nc1ccc2nc(NC3CCN(Cc4ccc(C(=O)O)cc4)CC3)sc2c1)c1cccs1 | 5.1 µM | 59 µM | > 100 µM | – | – | – | 12 |
| COc1cccc(CN2CCC(Nc3nc4ccc(N=C(N)c5cccs5)cc4s3)CC2)c1 | 0.1 µM | 3.8 µM | > 100 µM | 6.7 µM | 1.3 µM | 19 µM | – |
| N=C(Nc1ccc2nc(N)sc2c1)c1cccs1 | 0.2 µM | 2.9 µM | 25 µM | – | – | – | 18 |
| N=C(Nc1ccc2nc(NC3CCN(CCc4cnc[nH]4)CC3)sc2c1)c1cccs1 | – | – | – | – | – | – | 2 |
| COc1ccc(CN2CCC(Nc3nc4ccc(N=C(N)c5cccs5)cc4s3)CC2)cc1 | 0.2 µM | 5.7 µM | 9 µM | – | – | – | – |
| N=C(Nc1ccc2sc(NC3CCN(Cc4ccccc4)CC3)nc2c1)c1cccs1 | – | – | – | – | – | – | 40 |
| N=C(Nc1ccc2nc(NC3CCN(Cc4ccc(F)cc4)CC3)sc2c1)c1cccs1 | 0.2 µM | 8 µM | 14 µM | – | – | – | 40 |
| COC(=O)c1ccc(CN2CCC(Nc3nc4ccc(NC(=N)c5cccs5)cc4s3)CC2)cc1 | – | – | – | – | – | – | 18 |
| N=C(Nc1ccc2nc(NCCN3CCOCC3)sc2c1)c1cccs1 | 0.2 µM | 1.5 µM | 37 µM | – | 9.1 µM | 44 µM | – |
| N=C(Nc1ccc2nc(NCCc3ccccn3)sc2c1)c1cccs1 | 1.3 µM | 0.9 µM | 13 µM | 0.05 µM | 3.4 µM | 25 µM | 1 |
| N=C(Nc1ccc2sc(NC3CCN(Cc4ccc(F)cc4)CC3)nc2c1)c1cccs1 | 0.8 µM | 13 µM | 91 µM | – | – | – | 16 |
| COc1ccc(CN2CCC(Nc3nc4ccc(NC(=N)c5cccs5)cc4s3)CC2)cc1 | – | – | – | – | – | – | 28 |
